Screens as filed in PubChem BioAssay.
MrgX1 antag: antagonists of human MrgX1 receptor, primary screen, HEK293 cells, Fluo-4 calcium flux; AID 588676, 2011; BAM8-22 antagonism; stronger effect = lower value; Mas-related G-protein coupled receptor member X1 (Homo sapiens), Q96LB2; 1.3% of 310,000 active; B-score at 10 µM;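 active = calcium-response B-score plate-corrected more than 3 library SD below zero, starting fluorescence within 5 deviations, no agonist response on first addition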;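 also: peak minus trough fluorescence over baseline after final BAM8-22 challenge near maximal dose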
Target sequence (Q96LB2 whole entry, looked up): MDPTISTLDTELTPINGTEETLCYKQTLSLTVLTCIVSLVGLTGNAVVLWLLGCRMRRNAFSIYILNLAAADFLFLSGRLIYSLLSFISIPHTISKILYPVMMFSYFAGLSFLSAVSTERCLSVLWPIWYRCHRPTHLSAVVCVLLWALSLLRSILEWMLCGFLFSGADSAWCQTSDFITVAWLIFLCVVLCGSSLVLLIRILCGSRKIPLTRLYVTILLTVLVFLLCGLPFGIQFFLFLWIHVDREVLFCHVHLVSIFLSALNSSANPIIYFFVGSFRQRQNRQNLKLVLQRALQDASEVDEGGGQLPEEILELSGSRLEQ
RGS4 act: RGS4 potentiators or activators, primary screen, cell-based, HEK293 M3R inducible RGS4, calcium flux; carbachol calcium flux Fluo4; stronger effect = lower value; B-score at 10 µM; 0.92% of 310,000 active;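 active = B-score of the integrated calcium signal more than 4 SD below the library mean, with starting fluorescence not abnormally high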;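 also: negative B-score means reduced calcium response which marks RGS4 activation or potentiation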
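Also added: carbachol at ECmax as muscarinic agonist stimulus; Assay system: HEK293 cells with stable M3R and inducible RGS4; Timing: overnight RGS4 induction, 30 min dye load 37 °C, 20 min compound RT; Measured by: Fluo4-AM (2 µM) calcium-flux fluorescence, kinetic read.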
RGS4 inh: RGS4 inhibitors, primary screen, cell-based, HEK293 M3R inducible RGS4, calcium flux; Regulator of G-protein signaling 4 (Homo sapiens), P49798; Fluo-4 calcium flux; stronger effect = higher value; triggered by carbachol at its EC20; B-score at 10 µM; 0.45% of 310,000 active; AID 463165, 2010;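 active = B-score, a plate-corrected calcium signal, over three deviations above library mean, with baseline fluorescence within five deviations of library mean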;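 also: RGS4 expression induced by doxycycline in cells with stable M3 receptor; B-score is computed from the integrated fluorescence ratio over baseline after carbachol; higher B-score means a larger calcium signal and so more RGS4 inhibition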
MrgX1 agonist: agonists of human MrgX1 receptor, primary screen, HEK293 cells, Fluo-4 calcium flux | AID 588627, 2011 | B-score at 10 µM | Fluo-4 calcium fluorescence, agonist mode; stronger effect = higher value | Mas-related G-protein coupled receptor member X1 (Homo sapiens), Q96LB2 | 0.44% of 310,000 active;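 active = calcium response B-score plate-corrected fluorescence ratio at least 3 library SD, with starting fluorescence B-score inside 5 SD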
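System – MrgX1-expressing HEK293 cells · Incubation – cells plated overnight, dye loaded 0.5 h 37 °C, 0.5 h room temperature · Technique – kinetic Fluo-4 NW fluorescence of intracellular calcium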
MrgX1 PAM: positive allosteric modulators of MrgX1, primary screen, HEK293 cells, Fluo-4 calcium flux; FDSS; stronger effect = higher value; 0.63% of 310,000 active; B-score at 10 µM; Mas-related G-protein coupled receptor member X1 (Homo sapiens), Q96LB2;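 active = plate-corrected calcium response at least 3 library SD above typical, normal starting fluorescence, not activating the receptor alone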;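 also: compound read alongside a low EC10 to EC30 dose of BAM8-22 agonist; peak minus trough fluorescence over baseline measured at the second addition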
PHOSPHO1 inh: PubChem AID 1565. Phosphoethanolamine/phosphocholine phosphatase (Homo sapiens), Q8TCT1. recombinant PHOSPHO1, absorbance phosphatase assay. inhibition, % at 13.3 µM. 1.1% of 290,000 active; in the data active = inhibition above about 60%
MrgX1 PAM conf: MrgX1 positive allosteric modulators, duplicate retest, confirmation, HEK293 cells, Fluo-4 calcium flux | 13% of 1,200 active | activation (ratio percentage), % at 10 µM | AID 602413, 2012 | Fluo-4 calcium fluorescence, FDSS | shares compounds with MrgX1 PAM;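 active = ratio at least 3 SD above the weak peptide control, stable starting fluorescence, no direct agonism earlier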;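 also: compound followed by low BAM8-22 agonist challenge near EC20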
HEK293 Ca flux: nonspecific calcium signal in parental HEK293, confirmation, counter-screen for MrgX1 antagonist project, parental HEK293 cells, Fluo-4 calcium flux. shares compounds with MrgX1 antag. Fluo-4 calcium fluorescence, FDSS. fluorescence ratio F(max-min)/F0 at 10 µM. 2% of 4,000 active. AID 624111, 2012;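 active = duplicate-averaged calcium fluorescence ratio at least three times the standard deviation of buffer wells, a nonspecific response in parental cells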
HEK293 Ca counter: calcium response in parental HEK293 cells, primary screen, counter-screen for MrgX1 allosteric activator project, cell-based, Fluo-4 calcium flux, duplicate; fluorescence ratio F(max-min)/F0 at 10 µM; shares compounds with MrgX1 antag; 0.4% of 4,000 active; Fluo-4 fluorescence ratio; stronger effect = higher value;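 active = calcium fluorescence ratio, averaged over duplicates, at least 3 SD of the buffer-well ratio, meaning a nonspecific response in receptor-free cells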;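 also: untransfected parental HEK293 lacking MrgX1 used as counterscreen for MrgX1 allosteric activators; fluorescence change taken during the second addition on a kinetic imager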
HEK293 Ca cntr2: calcium response in parental HEK293 cells, primary screen, counter-screen for MrgX1 agonist project, cell-based, Fluo-4 calcium flux, duplicate, agonist mode; 8.7% of 4,000 active; AID 624115, 2012; fluorescence ratio F(max-min)/F0 at 10 µM; Fluo-4 calcium fluorescence (FDSS); stronger effect = higher value; shares compounds with MrgX1 antag;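 active = calcium fluorescence ratio at least three times the spread of buffer wells, meaning a non-specific response in parental cells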
The depositor's hits bear a star; i = inactive; nt = not tested or not shown. An excerpt weighted towards active compounds, which were near 4.5% of everything screened.

SMILES	MrgX1 antag	RGS4 act	RGS4 inh	MrgX1 agonist	MrgX1 PAM	PHOSPHO1 inh	MrgX1 PAM conf	HEK293 Ca flux	HEK293 Ca counter	HEK293 Ca cntr2
CCCCC1(C)NC(=O)c2c(C)sc(C(=O)OCC)c2N1 (stereo not drawn)	i	i	i	i	8.3*	15	i	i	i	i
Cc1ccc(NC(=O)CN(C)C(=O)c2nn(C)c(=O)c3ccccc23)cc1	i	i	i	i	i	-1	nt	nt	nt	nt
CSCCC(NS(=O)(=O)c1ccc(Cl)cc1)C(=O)O (stereo not drawn)	i	i	i	i	11*	-14	i	i	i	i
Fc1cccc(Nc2nc3ccccc3n3nnnc23)c1	i	i	i	i	i	-11	nt	nt	nt	nt
COc1ccc2c(c1)cc(C)c1nnc(SCC(=O)N(C)c3nc(-c4ccccc4)cs3)n12	i	i	i	i	20*	32	i	i	i	i
OC[C@H]1O[C@@H](n2cnc3c(Nc4ccccc4)ncnc32)[C@H](O)[C@@H]1O	i	i	i	i	7.1*	-1	i	i	i	i
Cc1ccc(-n2c(CCc3ccccc3)n[nH]c2=S)cc1C	i	i	i	i	6.5*	-146	i	i	i	i
COc1ccccc1C(=O)Nc1nnc(-c2ccco2)s1	i	i	i	i	i	38	nt	nt	nt	nt
COc1cccc(C(=O)NCCn2ccc3ccccc32)c1	i	i	i	i	8.8*	10	i	i	i	i
Cc1cccc(/N=C/c2ccccn2)n1	i	i	i	i	i	nt	nt	nt	nt	nt
O=S(=O)(Nc1ncnc2scc(-c3ccc(F)cc3)c12)c1cc(F)ccc1F	i	i	i	i	12*	48	i	i	i	i
O=C(/C=C/c1ccc(Br)cc1)NC(=S)N1CCOCC1	i	i	i	i	i	-91	nt	nt	nt	nt
COc1cccc(CC(=O)Nc2ccccc2N2CCCC2)c1	i	i	i	i	9.4*	18	i	i	i	i
COc1ccccc1NC(=O)c1cc2cc(Br)ccc2cc1O	i	i	i	i	8.4*	18	16%*	i	i	i
CCOc1ccc(/C=N/n2c(SC)nnc2-c2ccccc2)cc1OCC	i	i	i	i	i	33	nt	nt	nt	nt
CCN(CC)C(=O)Oc1ccnc2cc(Cl)ccc12	i	i	i	i	7.4*	37	i	i	i	i
